Assay results as given in ChEMBL document CHEMBL4052683, “The discovery of benzoxazine sulfonamide inhibitors of NaV1.7: Tools that bridge efficacy and target engagement” (Bioorg Med Chem Lett, 2017).
Calls of active or inactive are those of the source. The calls are words filed in the database; no cut-off is given here.

Key:
Mus musculus [1] = test: Analgesic activity in C57BL/6 mouse model of formalin-induced nociception behavior assessed as reduction in formalin-evoked paw lifting/licking at 60 mg/kg, po; type: functional
Method in brief: (§1)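 Male C57BL/6 mice got 30, 60 or 100 mg/kg PO in 30% (w/v) hydroxypropyl β-cyclodextrin in water, pH 10.0 with KOH. Formalin (2%) was injected subcutaneously into the dorsal hind paw, and total phase II paw licking and lifting were scored. Morphine sulfate 3 mg/kg SC served as control. Unbound plasma concentration was divided by the mouse NaV1.7 IC50.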

[2] = Tmax in mouse at 30 mg/kg, po by LC-MS/MS method; type: ADME, organism-based; conditions: in vivo
Plasma [3] = test: Unbound plasma concentration in Sprague-Dawley rat model of formalin-induced nociception behavior at 100 mg/kg, po; type: ADME, organism-based; conditions: in vivo
Method in brief: (§2)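 Total phase II formalin-induced flinches were scored. Unbound plasma concentration was determined at each dose and related to the rat NaV1.7 IC50.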

[4] = Ratio of unbound plasma concentration in C57BL/6 mouse model of formalin-induced nociception behavior at 30 mg/kg, po to IC50 for mouse Nav1.7 by whole cell voltage clamp method; method in brief: as §1
[5] = AUC (infinity) in rat at 10 mg/kg, po by LC-MS/MS method; type: ADME, organism-based; design: dose 10 mg/kg, route oral, time infinity; conditions: in vivo
[6] = Volume of distribution in rat at 0.5 mg/kg, iv by LC-MS/MS method; type: ADME, organism-based; conditions: in vivo
[7] = Inhibition of cynomolgus monkey NaV1.7 by whole cell voltage clamp method; conditions: Macaca fascicularis
Method in brief: (§3)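 PatchXpress electrophysiology was run with a protocol giving about 20% channel inactivation. At least four concentrations at half-log spacing were applied one at a time, with washout, current recovery and holding voltage reset between each. Data were pooled from at least 10 cells, with 2–3 points per concentration, and fitted with a 4-parameter Hill curve to give one IC50.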

Rattus norvegicus [8] = test: Analgesic activity in Sprague-Dawley rat model of formalin-induced nociception behavior assessed as reduction in formalin-evoked paw flinching at 10 mg/kg, po; type: functional
Method in brief: (§4)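 Sprague Dawley rats got 10, 30 or 100 mg/kg PO in 30% (w/v) hydroxypropyl β-cyclodextrin, pH 10.0 with KOH. Total phase II formalin-induced flinches were counted. Morphine sulfate 2 mg/kg SC served as control. Unbound plasma levels were measured and compared with the rat NaV1.7 IC50.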

[9] = Apparent permeability in MDCK vector control cells at 5 uM; conditions: dog
Plasma [10] = test: Plasma concentration in Sprague-Dawley rat model of formalin-induced nociception behavior at 30 mg/kg, po; type: ADME, organism-based; conditions: in vivo; method in brief: as §4
[11] = Unbound fraction in mouse plasma at 5 uM by ultracentrifugation and LC-MS/MS method; type: ADME, cell-free
[12] = Clearance in pooled rat liver microsomes at 1 uM in presence of NADPH by LC-MS/MS method; type: ADME, microsome; conditions: read-out: CLH
[13] = Clearance in pooled human liver microsomes at 1 uM in presence of NADPH by LC-MS/MS method; type: ADME, microsome; conditions: read-out: CLH
[14] = target: Histamine H1 receptor (Homo sapiens) (UniProt P35367); test: Displacement of [3H]pyrilamine from human recombinant histamine H1 receptor expressed in HEK293 cells at 10 uM by radioligand displacement assay; type: cell-based
Sequence of Histamine H1 receptor (Homo sapiens) (P35367 whole entry): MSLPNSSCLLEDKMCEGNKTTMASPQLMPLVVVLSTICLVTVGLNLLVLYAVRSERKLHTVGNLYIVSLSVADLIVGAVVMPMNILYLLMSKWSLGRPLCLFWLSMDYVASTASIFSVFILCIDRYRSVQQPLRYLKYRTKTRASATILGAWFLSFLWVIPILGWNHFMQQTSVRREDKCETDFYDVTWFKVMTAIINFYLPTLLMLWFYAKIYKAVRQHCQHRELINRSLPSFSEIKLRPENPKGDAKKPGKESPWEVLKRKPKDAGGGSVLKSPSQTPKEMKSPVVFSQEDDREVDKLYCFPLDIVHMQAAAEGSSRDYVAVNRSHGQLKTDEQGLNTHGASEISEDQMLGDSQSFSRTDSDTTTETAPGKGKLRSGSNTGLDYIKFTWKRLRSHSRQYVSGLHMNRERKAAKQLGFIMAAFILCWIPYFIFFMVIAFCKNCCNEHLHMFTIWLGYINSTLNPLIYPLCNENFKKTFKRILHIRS

Plasma [15] = test: Plasma concentration in C57BL/6 mouse model of formalin-induced nociception behavior at 100 mg/kg, po; type: ADME, organism-based; conditions: in vivo; method in brief: as §1
Plasma [16] = test: Unbound plasma concentration in Sprague-Dawley rat model of formalin-induced nociception behavior at 30 mg/kg, po; type: ADME, organism-based; conditions: in vivo; method in brief: as §2
Plasma [17] = test: Plasma concentration in C57BL/6 mouse model of formalin-induced nociception behavior at 60 mg/kg, po; type: ADME, organism-based; conditions: in vivo; method in brief: as §1
Plasma [18] = test: Plasma concentration in C57BL/6 mouse model of histamine-induced pruritus at 100 mg/kg, po; type: ADME, organism-based; conditions: in vivo
Method in brief: (§5)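 Male C57BL/6 mice got 30, 60 or 100 mg/kg PO in 30% hydroxypropyl β-cyclodextrin, pH 10.0, 120 min before the test. Histamine (8.15mM) was given intradermally to the nape of the neck just before testing, and scratch bouts were counted over 0–30 min. Diphenhydramine 30 mg/kg PO in water, 90 min before, served as control. Unbound plasma concentrations were measured.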

[19] = Half life in mouse at 30 mg/kg, po by LC-MS/MS method; type: ADME, organism-based; conditions: in vivo
[20] = Protein binding in mouse plasma at 5 uM by ultracentrifugation and LC-MS/MS method; type: ADME, cell-free; conditions: read-out: PPB (converted)
Rattus norvegicus [21] = test: Analgesic activity in Sprague-Dawley rat model of formalin-induced nociception behavior assessed as reduction in formalin-evoked paw flinching at 100 mg/kg, po; type: functional; method in brief: as §4
[22] = Ratio of unbound plasma concentration in Sprague-Dawley rat model of formalin-induced nociception behavior at 100 mg/kg, po to IC50 for rat Nav1.7 by whole cell voltage clamp method; method in brief: as §2
[23] = target: Histamine H3 receptor (Homo sapiens) (UniProt Q9Y5N1); test: Displacement of [3H]N-alpha-Me-histamine from human recombinant histamine H3 receptor expressed in CHO cells at 10 uM by radioligand displacement assay; type: cell-based
Sequence of Histamine H3 receptor (Homo sapiens) (Q9Y5N1 whole entry): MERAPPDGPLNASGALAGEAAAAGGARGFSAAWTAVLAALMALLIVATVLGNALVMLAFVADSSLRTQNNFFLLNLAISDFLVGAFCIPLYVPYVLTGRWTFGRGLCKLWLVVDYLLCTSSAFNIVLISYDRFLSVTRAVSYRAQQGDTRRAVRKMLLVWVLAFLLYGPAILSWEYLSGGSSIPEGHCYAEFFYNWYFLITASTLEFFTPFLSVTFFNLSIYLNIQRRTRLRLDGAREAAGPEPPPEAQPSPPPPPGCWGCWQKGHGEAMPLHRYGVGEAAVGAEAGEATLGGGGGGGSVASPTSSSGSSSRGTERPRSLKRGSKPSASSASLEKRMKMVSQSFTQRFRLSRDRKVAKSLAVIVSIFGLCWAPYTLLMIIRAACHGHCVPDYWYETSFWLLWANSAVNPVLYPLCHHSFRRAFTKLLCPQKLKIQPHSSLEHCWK

Plasma [24] = test: Plasma concentration in C57BL/6 mouse model of histamine-induced pruritus at 60 mg/kg, po; type: ADME, organism-based; conditions: in vivo; method in brief: as §5
Mus musculus [25] = test: Anti-pruritic activity in C57BL/6 mouse model of histamine-induced pruritus assessed as reduction in histamine-induced scratching at 30 mg/kg, po dosed 120 mins before test; type: functional; method in brief: as §5
[26] = AUC (infinity) in mouse at 30 mg/kg, po by LC-MS/MS method; type: ADME, organism-based; design: dose 30 mg/kg, time infinity, route oral; conditions: in vivo
Rattus norvegicus [27] = test: Analgesic activity in Sprague-Dawley rat model of formalin-induced nociception behavior assessed as reduction in formalin-evoked paw flinching at 30 mg/kg, po; type: functional; method in brief: as §4
[28] = target: Sodium channel protein type 9 subunit alpha (Mus musculus, UniProt Q62205); test: Inhibition of mouse NaV1.7 by whole cell voltage clamp method; method in brief: as §3
Sequence of Sodium channel protein type 9 subunit alpha (Mus musculus, UniProt Q62205) (Q62205 whole entry): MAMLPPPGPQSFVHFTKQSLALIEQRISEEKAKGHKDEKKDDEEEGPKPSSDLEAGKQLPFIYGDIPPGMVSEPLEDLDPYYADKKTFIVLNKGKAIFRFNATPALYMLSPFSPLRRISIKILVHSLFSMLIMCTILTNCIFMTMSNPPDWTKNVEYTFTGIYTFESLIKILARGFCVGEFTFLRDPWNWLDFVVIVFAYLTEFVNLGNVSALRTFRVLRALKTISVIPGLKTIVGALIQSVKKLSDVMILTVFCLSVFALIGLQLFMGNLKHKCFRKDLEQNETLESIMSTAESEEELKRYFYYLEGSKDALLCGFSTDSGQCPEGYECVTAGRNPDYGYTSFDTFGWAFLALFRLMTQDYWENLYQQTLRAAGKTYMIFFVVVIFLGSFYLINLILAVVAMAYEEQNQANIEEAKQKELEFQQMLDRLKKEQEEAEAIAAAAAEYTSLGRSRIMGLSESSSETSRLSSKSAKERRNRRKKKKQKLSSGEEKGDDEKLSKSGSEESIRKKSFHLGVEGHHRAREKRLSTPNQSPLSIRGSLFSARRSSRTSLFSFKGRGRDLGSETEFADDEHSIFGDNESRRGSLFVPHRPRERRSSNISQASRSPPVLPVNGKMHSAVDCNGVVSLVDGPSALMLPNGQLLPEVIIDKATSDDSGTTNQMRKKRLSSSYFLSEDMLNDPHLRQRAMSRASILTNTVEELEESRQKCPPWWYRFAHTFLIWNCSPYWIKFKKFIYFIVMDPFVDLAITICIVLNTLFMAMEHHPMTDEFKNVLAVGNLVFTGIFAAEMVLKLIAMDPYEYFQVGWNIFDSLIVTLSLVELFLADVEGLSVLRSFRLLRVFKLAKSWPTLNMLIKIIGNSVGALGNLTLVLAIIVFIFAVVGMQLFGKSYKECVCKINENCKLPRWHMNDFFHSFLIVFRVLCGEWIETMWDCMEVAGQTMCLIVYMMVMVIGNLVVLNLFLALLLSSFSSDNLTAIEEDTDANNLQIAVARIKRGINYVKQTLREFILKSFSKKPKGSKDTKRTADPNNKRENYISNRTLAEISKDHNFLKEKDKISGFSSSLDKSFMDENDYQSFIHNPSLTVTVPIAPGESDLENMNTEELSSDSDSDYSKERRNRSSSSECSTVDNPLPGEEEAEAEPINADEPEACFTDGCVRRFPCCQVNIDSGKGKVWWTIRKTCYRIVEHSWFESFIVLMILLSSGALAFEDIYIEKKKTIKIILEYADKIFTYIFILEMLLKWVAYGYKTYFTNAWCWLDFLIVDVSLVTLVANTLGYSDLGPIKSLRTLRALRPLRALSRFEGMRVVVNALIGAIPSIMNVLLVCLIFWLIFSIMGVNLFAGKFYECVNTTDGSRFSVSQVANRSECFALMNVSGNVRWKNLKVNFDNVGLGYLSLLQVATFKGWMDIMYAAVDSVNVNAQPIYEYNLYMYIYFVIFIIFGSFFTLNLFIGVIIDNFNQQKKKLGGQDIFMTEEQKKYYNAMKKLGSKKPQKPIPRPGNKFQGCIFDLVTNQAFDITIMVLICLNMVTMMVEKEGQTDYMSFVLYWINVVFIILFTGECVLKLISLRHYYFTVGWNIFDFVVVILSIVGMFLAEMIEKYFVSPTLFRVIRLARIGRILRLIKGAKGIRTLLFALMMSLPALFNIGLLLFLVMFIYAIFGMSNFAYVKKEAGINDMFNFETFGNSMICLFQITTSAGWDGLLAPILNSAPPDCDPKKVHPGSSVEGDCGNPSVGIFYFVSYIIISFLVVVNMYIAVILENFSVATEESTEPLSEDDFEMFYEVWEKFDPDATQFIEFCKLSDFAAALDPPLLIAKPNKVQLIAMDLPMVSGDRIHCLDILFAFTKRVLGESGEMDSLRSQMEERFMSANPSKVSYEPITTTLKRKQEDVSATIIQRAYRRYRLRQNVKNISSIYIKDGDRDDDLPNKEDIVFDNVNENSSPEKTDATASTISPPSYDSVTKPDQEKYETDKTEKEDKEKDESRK

[29] = target: Sodium channel protein type 9 subunit alpha (Rattus norvegicus, UniProt O08562); test: Inhibition of rat NaV1.7 by cell based whole cell voltage clamp method; method in brief: as §3
Sequence of Sodium channel protein type 9 subunit alpha (Rattus norvegicus, UniProt O08562) (O08562 whole entry): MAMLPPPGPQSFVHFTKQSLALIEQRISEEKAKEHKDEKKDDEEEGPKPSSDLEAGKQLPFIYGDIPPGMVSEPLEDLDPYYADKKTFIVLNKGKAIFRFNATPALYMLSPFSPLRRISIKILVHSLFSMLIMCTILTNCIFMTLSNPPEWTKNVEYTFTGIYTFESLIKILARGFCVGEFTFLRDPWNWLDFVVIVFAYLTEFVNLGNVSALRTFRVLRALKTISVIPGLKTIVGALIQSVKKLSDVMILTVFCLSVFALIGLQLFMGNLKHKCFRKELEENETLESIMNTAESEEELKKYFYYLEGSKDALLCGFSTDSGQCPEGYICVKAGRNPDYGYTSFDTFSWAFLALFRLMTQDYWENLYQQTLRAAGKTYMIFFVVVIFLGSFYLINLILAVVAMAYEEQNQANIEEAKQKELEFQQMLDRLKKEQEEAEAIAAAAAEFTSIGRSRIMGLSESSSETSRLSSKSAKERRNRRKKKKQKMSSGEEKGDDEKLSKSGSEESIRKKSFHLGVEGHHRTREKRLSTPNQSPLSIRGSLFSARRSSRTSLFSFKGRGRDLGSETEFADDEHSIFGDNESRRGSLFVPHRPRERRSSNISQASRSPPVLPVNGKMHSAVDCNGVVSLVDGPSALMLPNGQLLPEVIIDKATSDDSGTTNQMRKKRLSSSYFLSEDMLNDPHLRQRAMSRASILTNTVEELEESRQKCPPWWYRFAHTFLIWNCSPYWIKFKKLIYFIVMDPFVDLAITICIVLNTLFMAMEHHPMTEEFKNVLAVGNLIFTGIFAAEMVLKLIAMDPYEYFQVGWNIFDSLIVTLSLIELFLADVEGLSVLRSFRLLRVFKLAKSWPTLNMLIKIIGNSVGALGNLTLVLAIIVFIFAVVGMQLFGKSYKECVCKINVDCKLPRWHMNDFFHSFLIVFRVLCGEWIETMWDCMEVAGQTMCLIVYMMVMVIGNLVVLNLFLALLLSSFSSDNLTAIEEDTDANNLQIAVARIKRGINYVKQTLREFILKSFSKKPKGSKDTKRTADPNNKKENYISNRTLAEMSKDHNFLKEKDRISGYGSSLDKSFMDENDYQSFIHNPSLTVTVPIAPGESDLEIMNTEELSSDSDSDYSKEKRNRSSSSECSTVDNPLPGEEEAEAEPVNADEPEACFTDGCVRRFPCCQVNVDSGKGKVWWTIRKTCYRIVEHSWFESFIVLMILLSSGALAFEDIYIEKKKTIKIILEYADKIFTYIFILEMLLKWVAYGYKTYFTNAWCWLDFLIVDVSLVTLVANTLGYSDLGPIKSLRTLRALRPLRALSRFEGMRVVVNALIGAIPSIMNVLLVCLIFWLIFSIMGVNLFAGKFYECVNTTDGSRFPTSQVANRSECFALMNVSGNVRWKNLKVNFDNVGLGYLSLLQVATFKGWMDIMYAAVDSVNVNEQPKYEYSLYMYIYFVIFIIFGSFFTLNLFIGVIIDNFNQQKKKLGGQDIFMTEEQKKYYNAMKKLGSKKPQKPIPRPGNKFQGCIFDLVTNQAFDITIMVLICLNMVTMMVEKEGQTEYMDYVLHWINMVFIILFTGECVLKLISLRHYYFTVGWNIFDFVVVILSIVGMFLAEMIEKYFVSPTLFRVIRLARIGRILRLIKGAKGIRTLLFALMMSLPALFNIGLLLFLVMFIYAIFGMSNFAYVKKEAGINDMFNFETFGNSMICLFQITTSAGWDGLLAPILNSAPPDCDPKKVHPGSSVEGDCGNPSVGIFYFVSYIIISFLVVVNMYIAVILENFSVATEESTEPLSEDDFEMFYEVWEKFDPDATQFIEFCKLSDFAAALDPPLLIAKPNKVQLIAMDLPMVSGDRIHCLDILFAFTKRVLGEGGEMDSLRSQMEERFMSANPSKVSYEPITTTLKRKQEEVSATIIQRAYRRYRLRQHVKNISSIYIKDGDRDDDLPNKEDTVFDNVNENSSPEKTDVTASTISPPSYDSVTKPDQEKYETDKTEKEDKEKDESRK

Mus musculus [30] = test: Analgesic activity in C57BL/6 mouse model of formalin-induced nociception behavior assessed as reduction in formalin-evoked paw lifting/licking at 30 to 100 mg/kg, po; type: functional, organism-based; method in brief: as §1
Plasma [31] = test: Unbound plasma concentration in C57BL/6 mouse model of histamine-induced pruritus at 60 mg/kg, po; type: ADME, organism-based; conditions: in vivo
Method in brief: (§6)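 The formalin arm received 2% formalin subcutaneously into the dorsal hind paw, and total phase II licking and lifting was scored. The pruritus arm was dosed 120 min before histamine (8.15mM, intradermal, nape of neck), and scratch bouts were counted over 0-30 min. Unbound plasma concentration was determined at each dose.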

[32] = Ratio of unbound plasma concentration in C57BL/6 mouse model of formalin-induced nociception behavior at 60 mg/kg, po to IC50 for mouse Nav1.7 by whole cell voltage clamp method; method in brief: as §6
[33] = Ratio of unbound plasma concentration in C57BL/6 mouse model of histamine-induced pruritus at 30 mg/kg, po to IC50 for mouse Nav1.7 by whole cell voltage clamp method; method in brief: as §6
Rattus norvegicus [34] = test: Analgesic activity in Sprague-Dawley rat model of formalin-induced nociception behavior assessed as reduction in formalin-evoked paw flinching at 10 to 100 mg/kg, po; type: functional, organism-based; method in brief: as §4

N#Cc1cc(C(F)(F)F)ccc1N1CCOc2cc(S(=O)(=O)Nc3nccs3)c(F)cc21
MPE (Mus musculus [1]): 45% | Tmax [2]: 2 h | Cp(f) (Plasma [3]): 0.18 µM | Ratio [4]: 5 | AUC(0-inf) [5]: 20 µM·h | Vd [6]: 2.5 L/kg | IC50 [7]: 0.37 µM | MPE (Rattus norvegicus [8]): 17% | Papp at 5 µM [9]: 190 nm/s | concentration (Plasma [10]): 4.2 µM | fraction unbound at 5 µM [11]: 0.006 | microsomal CLint at 1 µM [12]: < 14 µL/min/mg | microsomal CLint at 1 µM [13]: < 14 µL/min/mg | inhibition [14]: inactive | concentration (Plasma [15]): 150 µM | Cp(f) (Plasma [16]): 0.065 µM | concentration (Plasma [17]): 100 µM | concentration (Plasma [18]): 113 µM | half-life [19]: 7.1 h | fraction unbound at 5 µM [20]: 0.006 | MPE (Rattus norvegicus [21]): 70% | Ratio [22]: 3.6 | inhibition [23]: inactive | concentration (Plasma [24]): 109 µM | MPE (Mus musculus [25]): 37% | AUC(0-inf) [26]: 790 µM·h | MPE (Rattus norvegicus [27]): 39% | IC50 [28]: 0.06 µM | IC50 [29]: 0.067 µM | inhibition (Mus musculus [30]): Dose-dependent effect | Cp(f) (Plasma [31]): 0.66 µM | Ratio [32]: 10 | Ratio [33]: 6 | inhibition (Rattus norvegicus [34]): Dose-dependent effect
